Experimental data from ChEMBL document CHEMBL1123462, “Indolo[2,1-c][1,4]benzodiazepines: a new class of antiallergic agents” (J Med Chem, 1986).

Tests used:
Rattus norvegicus [1] = assay: Compound was tested for percent inhibition, at 3.3 mg/kg administered intraperitoneally against serotonin by Dunnett's test; assay type: functional; details: ip, route intraperitoneal
Method in brief: (§1)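 Male Sprague-Dawley rats were given 0.05 mL of high-titer IgE rat anti-ovalbumin antiserum intradermally. 24 h later: iv ovalbumin plus Evans Blue in saline, with simultaneous intradermal serotonin and histamine. Drug given ip 1 h before antigen. At 30 min, skin was reflected and wheal size and colour scored against a chart. %inhibition = (1 − mean treated/mean control score)×100. Dunnett's test, p ≤ 0.05.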

Cavia porcellus [2] = assay: Compound was tested for the inhibition of guinea pig active lung anaphylaxis (ALA) at 1 mg/kg iv; assay type: functional
Method in brief: (§2)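 Guinea pigs were sensitized with egg albumin 1 mg sc plus Bordetella pertussis vaccine adjuvant. Two weeks later: pentobarbital 65 mg/kg ip, then trachea, jugular vein and carotid cannulated. Drug given iv before an iv egg albumin challenge (0.5 mg/kg). Airway resistance (bronchoconstriction) and arterial pressure monitored. %inhibition given as mean ± SE; ED50 iv with 95% confidence limits.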

Rattus norvegicus [3] = assay: Compound was tested for percent inhibition, at 0.37 mg/kg administered intraperitoneally against histamine; assay type: functional; details: ip, route intraperitoneal; method in brief: as §1
Rattus norvegicus [4] = assay: Compound was tested for percent inhibition, at 3.3 mg/kg administered intraperitoneally against rat passive cutaneous anaphylaxis by Dunnett's test; assay type: functional; details: ip, route intraperitoneal; method in brief: as §1
Rattus norvegicus [5] = assay: Compound was tested for percent inhibition, at 0.37 mg/kg administered intraperitoneally against serotonin by Dunnett's test; assay type: functional; details: ip, route intraperitoneal; method in brief: as §1
Rattus norvegicus [6] = assay: Compound was tested […] for the inhibition of serotonin release in rat peritoneal cell; assay type: functional
Rattus norvegicus [7] = assay: Compound was tested for the inhibition of rat passive cutaneous anaphylaxis (PCA) at 0.37 mg/kg dose ip (1h pretreatment); assay type: functional; details: route intraperitoneal; method in brief: as §1
Rattus norvegicus [8] = assay: Compound was tested for percent inhibition, at 3.3 mg/kg administered intraperitoneally against histamine by Dunnett's test; assay type: functional; details: ip, route intraperitoneal; method in brief: as §1
Rattus norvegicus [9] = assay: Compound was tested for the inhibition of rat passive cutaneous anaphylaxis (PCA) administered intraperitoneally; assay type: functional; details: ip; method in brief: as §1
Rattus norvegicus [10] = assay: Compound was tested for the inhibition of rat passive cutaneous anaphylaxis (PCA) at 10 mg/kg dose ip (1h pretreatment); assay type: functional; details: route intraperitoneal
Rattus norvegicus [11] = assay: Compound was tested for percent inhibition, at 0.12 mg/kg administered intraperitoneally against histamine; assay type: functional; details: ip, read-out: Inhibition, route intraperitoneal; method in brief: as §1
Rattus norvegicus [12] = assay: Compound was tested for percent inhibition, at 0.12 mg/kg administered intraperitoneally against serotonin by Dunnett's test; assay type: functional; details: ip, read-out: Inhibition, route intraperitoneal; method in brief: as §1
Rattus norvegicus [13] = assay: Compound was tested for percent inhibition, at 0.12 mg/kg administered intraperitoneally against rat passive cutaneous anaphylaxis by Dunnett's test; assay type: functional; details: ip, read-out: Inhibition, route intraperitoneal; method in brief: as §1
Rattus norvegicus [14] = assay: Compound was tested for percent inhibition, at 0.37 mg/kg administered intraperitoneally against histamine by Dunnett's test; assay type: functional; details: ip, route intraperitoneal; method in brief: as §1
Cavia porcellus [15] = assay: Compound was tested for the inhibition of guinea pig active lung anaphylaxis (ALA) administered intravenously; assay type: functional; details: iv; method in brief: as §2
Rattus norvegicus [16] = assay: Compound was tested for percent inhibition, at 1 mg/kg administered intravenously against rat passive cutaneous anaphylaxis by Dunnett''s test; details: iv, read-out: Inhibition
Rattus norvegicus [17] = assay: Compound was tested for percent inhibition, at 10 mg/kg administered intravenously against serotonin by Dunnett's test; details: iv
Rattus norvegicus [18] = assay: Compound was tested for percent inhibition, at 1 mg/kg administered intravenously against histamine; details: iv, read-out: Inhibition
Rattus norvegicus [19] = assay: Compound was tested for the inhibition of rat passive cutaneous anaphylaxis (PCA) at 10 mg/kg dose iv (5 min pretreatment); assay type: functional
Method in brief: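 Rat skin IgE/ovalbumin PCA with simultaneous intradermal histamine and serotonin wheals. Drug given iv 5 min before the iv ovalbumin/Evans Blue challenge. Read 30 min later by wheal size and colour score. %inhibition = (1 − mean treated/mean control score)×100. Dunnett's test, p ≤ 0.05.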

Cavia porcellus [20] = assay: Compound was tested for the inhibition of guinea pig active lung anaphylaxis (ALA) at 100 mg/kg iv; assay type: functional; method in brief: as §2
Rattus norvegicus [21] = assay: Compound was tested for percent inhibition, at 10 mg/kg administered intravenously against histamine by Dunnett's test; details: iv
Cavia porcellus [22] = assay: Inhibition of guinea pig ALA at a dose of 1 mg/kg 8 hr after postdosing orally; assay type: functional; details: route oral
Method in brief: (§3)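 Guinea pigs were sensitized with egg albumin 1 mg sc plus pertussis vaccine adjuvant. Two weeks later they were anesthetized (pentobarbital 65 mg/kg ip) and cannulated. Drug was given ip or orally at 1 mg/kg. Challenge with egg albumin 0.5 mg/kg iv at 1, 7, 8 or 24 h post-dose, with bronchoconstriction measured. %inhibition given as mean ± SD.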

Cavia porcellus [23] = assay: Inhibition of guinea pig ALA at a dose of 1 mg/kg 1 hr after postdosing orally; assay type: functional; details: route oral; method in brief: as §3
Cavia porcellus [24] = assay: Inhibition of guinea pig ALA at a dose of 1 mg/kg 24 hr after postdosing intraperitoneally; assay type: functional; details: ip, route intraperitoneal; method in brief: as §3
Cavia porcellus [25] = assay: Compound was tested for the inhibition of guinea pig active lung anaphylaxis (ALA) at 0.001 mg/kg iv; assay type: functional; method in brief: as §2
Cavia porcellus [26] = assay: Inhibition of guinea pig ALA at a dose of 1 mg/kg 24 hr after postdosing orally; assay type: functional; details: route oral; method in brief: as §3
Cavia porcellus [27] = assay: Inhibition of guinea pig ALA at a dose of 1 mg/kg 1 hr after postdosing intraperitoneally; assay type: functional; details: ip, route intraperitoneal; method in brief: as §3
Cavia porcellus [28] = assay: Inhibition of guinea pig ALA at a dose of 1 mg/kg 7 hr after postdosing intraperitoneally; assay type: functional; details: ip, route intraperitoneal; method in brief: as §3
Cavia porcellus [29] = species: Cavia porcellus; assay: Compound was tested for the inhibition of guinea pig active lung anaphylaxis (ALA) Percent inhibition; assay type: functional; method in brief: as §2
Rattus norvegicus [30] = assay: Compound was tested for percent inhibition, at 1.1 mg/kg administered intraperitoneally against serotonin by Dunnett's test; assay type: functional; details: ip, route intraperitoneal; method in brief: as §1
Rattus norvegicus [31] = species: Rattus norvegicus; assay: Compound was tested for the inhibition of rat passive cutaneous anaphylaxis (PCA) Percent inhibition; assay type: functional; method in brief: as §1
Rattus norvegicus [32] = assay: Compound was tested for the inhibition of rat passive cutaneous anaphylaxis (PCA) Dose administered intraperitoneally; assay type: functional; method in brief: as §1
Cavia porcellus [33] = assay: Percent inhibition at a dose of 1 mg/kg at given time postdosing intraperitoneally 24 h; assay type: functional; details: ip, route intraperitoneal; method in brief: as §3
Cavia porcellus [34] = assay: Percent inhibition at a dose of 1 mg/kg at given time postdosing orally 8 h; assay type: functional; details: route oral; method in brief: as §3
Rattus norvegicus [35] = assay: Compound was tested for percent inhibition, at 1.1 mg/kg administered intraperitoneally against histamine; assay type: functional; details: ip, route intraperitoneal; method in brief: as §1
Rattus norvegicus [36] = assay: Compound was tested […] for the inhibition of serotonin release in rat peritoneal cell
Cavia porcellus [37] = assay: Percent inhibition at a dose of 1 mg/kg at given time postdosing orally 24 h; assay type: functional; details: route oral; method in brief: as §3
Cavia porcellus [38] = assay: Percent inhibition at a dose of 1 mg/kg at given time postdosing orally 1 h; assay type: functional; details: route oral; method in brief: as §3
Cavia porcellus [39] = assay: Percent inhibition at a dose of 1 mg/kg at given time postdosing intraperitoneally 1 h; assay type: functional; details: ip, route intraperitoneal; method in brief: as §3
Cavia porcellus [40] = assay: Percent inhibition at a dose of 1 mg/kg at given time postdosing intraperitoneally 7 h; assay type: functional; details: ip, route intraperitoneal; method in brief: as §3
Cavia porcellus [41] = assay: Compound was tested for the inhibition of guinea pig active lung anaphylaxis (ALA) Dose administered intravenously; assay type: functional; method in brief: as §2

c1ccc2c(c1)Cn1c(cc3ccccc31)C(N1CCNCC1)=N2
inhibition in vivo at 3.3 mg/kg (Rattus norvegicus [1]): 65.8% | inhibition in vivo at 1 mg/kg (Cavia porcellus [2]): 82% | inhibition in vivo at 0.37 mg/kg (Rattus norvegicus [3]): 14.2% | inhibition in vivo at 3.3 mg/kg (Rattus norvegicus [4]): 92.7% | inhibition in vivo at 0.37 mg/kg (Rattus norvegicus [5]): 44.5% | IC50 (Rattus norvegicus [6]): 7.38 µM | inhibition in vivo at 0.37 mg/kg (Rattus norvegicus [7]): 52% | inhibition in vivo at 3.3 mg/kg (Rattus norvegicus [8]): 55.7% | ED50 (Rattus norvegicus [9]): 0.43 mg/kg

c1ccc2c(c1)Cn1c(cc3ccccc31)C(N1CCOCC1)=N2
inhibition in vivo at 10 mg/kg (Rattus norvegicus [10]): 0.4%

OCCCN1CCN(C2=Nc3ccccc3Cn3c2cc2ccccc23)CC1
inhibition in vivo at 0.12 mg/kg (Rattus norvegicus [11]): 6.8% | inhibition in vivo at 1 mg/kg (Cavia porcellus [2]): 64% | inhibition in vivo at 0.12 mg/kg (Rattus norvegicus [12]): 24.9% | inhibition in vivo at 0.12 mg/kg (Rattus norvegicus [13]): 58.8% | inhibition in vivo at 0.37 mg/kg (Rattus norvegicus [14]): 53% | inhibition in vivo at 0.37 mg/kg (Rattus norvegicus [5]): 53.2% | IC50 (Rattus norvegicus [6]): 15.2 µM | inhibition in vivo at 0.37 mg/kg (Rattus norvegicus [7]): 92.9% | ED50 (Cavia porcellus [15]): 0.69 mg/kg | ED50 (Rattus norvegicus [9]): 0.08 mg/kg

O=C([O-])c1cc(=O)c2c(OCC(O)COc3cccc4oc(C(=O)[O-])cc(=O)c34)cccc2o1.[Na+].[Na+] [CROMOLYN SODIUM]
inhibition in vivo at 1 mg/kg (Rattus norvegicus [16]): 37% | inhibition in vivo at 10 mg/kg (Rattus norvegicus [17]): 21.4% | inhibition in vivo at 1 mg/kg (Rattus norvegicus [18]): 0% | inhibition in vivo at 10 mg/kg (Rattus norvegicus [19]): 97% | inhibition in vivo at 100 mg/kg (Cavia porcellus [20]): 25% | inhibition in vivo at 10 mg/kg (Rattus norvegicus [21]): 8.5% | IC50 (Rattus norvegicus [6]): 256 µM | ED50 (Rattus norvegicus [9]): 2.55 mg/kg

CN1CCC(=C2c3ccccc3CC(=O)c3sccc32)CC1 [KETOTIFEN]
inhibition in vivo at 1 mg/kg (Cavia porcellus [22]): 73% | inhibition in vivo at 3.3 mg/kg (Rattus norvegicus [1]): 35.3% | inhibition in vivo at 1 mg/kg (Cavia porcellus [23]): 68% | inhibition in vivo at 0.37 mg/kg (Rattus norvegicus [3]): 64.6% | inhibition in vivo at 1 mg/kg (Cavia porcellus [24]): 6.5% | inhibition in vivo at 3.3 mg/kg (Rattus norvegicus [4]): 92.4% | inhibition in vivo at 0.001 mg/kg (Cavia porcellus [25]): 57% | inhibition in vivo at 0.37 mg/kg (Rattus norvegicus [5]): 14.8% | IC50 (Rattus norvegicus [6]): 22.9 µM | inhibition in vivo at 0.37 mg/kg (Rattus norvegicus [7]): 63.3% | inhibition in vivo at 3.3 mg/kg (Rattus norvegicus [8]): 62.5% | ED50 (Cavia porcellus [15]): 0.002 mg/kg | inhibition in vivo at 1 mg/kg (Cavia porcellus [26]): 37% | inhibition in vivo at 1 mg/kg (Cavia porcellus [27]): 82% | inhibition in vivo at 1 mg/kg (Cavia porcellus [28]): 68% | ED50 (Rattus norvegicus [9]): 0.32 mg/kg

O=c1[nH]c2ccccc2n1CCCN1CCN(C(c2ccccc2)c2ccccc2)CC1 [OXATOMIDE]
Inhibition (Cavia porcellus [29]): 43% | inhibition in vivo at 3.3 mg/kg (Rattus norvegicus [1]): 46.5% | inhibition in vivo at 1.1 mg/kg (Rattus norvegicus [30]): 35.1% | Inhibition (Rattus norvegicus [31]): 69.1% | Dose (Rattus norvegicus [32]): 1.1 mg/kg | inhibition in vivo at 1 mg/kg (Cavia porcellus [33]): 10.6% | inhibition in vivo at 3.3 mg/kg (Rattus norvegicus [4]): 100% | inhibition in vivo at 1 mg/kg (Cavia porcellus [34]): 45% | inhibition in vivo at 1.1 mg/kg (Rattus norvegicus [35]): 38% | IC50 (Rattus norvegicus [36]): 20.1 µM | inhibition in vivo at 1 mg/kg (Cavia porcellus [37]): 25% | inhibition in vivo at 1 mg/kg (Cavia porcellus [38]): -5% | inhibition in vivo at 1 mg/kg (Cavia porcellus [39]): 16% | inhibition in vivo at 3.3 mg/kg (Rattus norvegicus [8]): 49.3% | inhibition in vivo at 1 mg/kg (Cavia porcellus [40]): 54% | Dose (Cavia porcellus [41]): 1 mg/kg | ED50 (Rattus norvegicus [9]): 1.2 mg/kg
